Assay results: ChEMBL document CHEMBL3400073, “Design, synthesis and biological evaluation of new hybrid anticonvulsants derived from N-benzyl-2-(2,5-dioxopyrrolidin-1-yl)propanamide and 2-(2,5-dioxopyrrolidin-1-yl)butanamide derivatives” (Bioorg Med Chem, 2015)
Activity calls are given as the source filed them. No cut-off for these calls is given here.

Legend:
[1] = system: Mus musculus; test: Anticonvulsant activity in intraperitoneally dosed Albino Swiss CD1 mouse by maximal electroshock test; assay type: functional; conditions: Albino Swiss CD1, ip
Procedure, shortened: (§1)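 Male CD-1 mice were dosed ip (0.1 mL/10 g, methylcellulose vehicle), at least four dose groups of 6 mice each. Protection in MES meant no hindlimb tonic extension after a 25 mA, 50 Hz, 0.2 s ear-electrode shock. Protection in scPTZ meant no clonus over 30 min.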

[2] = system: Mus musculus; test: Neurological toxicity in Albino Swiss CD1 mouse at 100 mg/kg, ip after 0.5 hrs by rotarod test; assay type: organism-based; parameters: dose 100 mg/kg, route intraperitoneal; conditions: in vivo
Procedure, shortened: (§2)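 Mice were trained on a 2 cm rod for 3 min, with unlimited trials, at least 24 h before testing. Each was then dosed ip at 100 mg/kg and tested at 10 rpm 0.5 h or 2 h later, in groups of 4. Failure to stay on the rod for at least 1 min indicated neurotoxicity.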

[3] = system: Mus musculus; test: Anticonvulsant activity in intraperitoneally dosed Albino Swiss CD1 mouse after 0.5 hrs by maximal electroshock test; assay type: functional; procedure, shortened: as §1
[4] = system: Mus musculus; test: Anticonvulsant activity in intraperitoneally dosed Albino Swiss CD1 mouse assessed as time to peak effect after 2 hrs by subcutaneous pentylenetetrazole test; assay type: functional
[5] = system: Mus musculus; test: Anticonvulsant activity in intraperitoneally dosed Albino Swiss CD1 mouse after 0.5 hrs by subcutaneous pentylenetetrazole test; assay type: functional; procedure, shortened: as §1
[6] = organism: Mus musculus; test: Protective index, ratio of neurotoxic TD50 in Albino Swiss CD1 mouse by rotarod test to anticonvulsant ED50 in Albino Swiss CD1 mouse by maximal electroshock test
Procedure, shortened: (§3)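 The protective index is the rotarod TD50 divided by the MES or scPTZ ED50. Each value came from ip dosing in male CD-1 mice with probit analysis, and the reference drugs were tested under the same conditions.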

[7] = system: Mus musculus; test: Protective index, ratio of neurotoxic TD50 in Albino Swiss CD1 mouse by rotarod test to anticonvulsant ED50 in Albino Swiss CD1 mouse by subcutaneous pentylenetetrazole test; procedure, shortened: as §3
[8] = system: Mus musculus; test: Anticonvulsant activity in intraperitoneally dosed Albino Swiss CD1 mouse by subcutaneous pentylenetetrazole test; assay type: functional; procedure, shortened: as §1
[9] = system: Mus musculus; test: Neurological toxicity in Albino Swiss CD1 mouse at 100 mg/kg, ip after 2 hrs by rotarod test; assay type: organism-based; parameters: dose 100 mg/kg, route intraperitoneal; conditions: in vivo; procedure, shortened: as §2
[10] = system: Mus musculus; test: Anticonvulsant activity in intraperitoneally dosed Albino Swiss CD1 mouse assessed as time to peak effect by maximal electroshock test; assay type: functional
[11] = Neurological toxicity in intraperitoneally dosed Albino Swiss CD1 mouse by rotarod test; assay type: organism-based; conditions: in vivo, ip
Procedure, shortened: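 Mice trained on the rotarod were given various ip doses, four groups in all, and tested at 10 rpm. Failure to stay on the rod for at least 1 min indicated neurotoxicity.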

[12] = system: Mus musculus; test: Anticonvulsant activity in Albino Swiss CD1 mouse at 100 mg/kg, ip after 2 hrs by maximal electroshock test; assay type: functional, organism-based; parameters: dose 100 mg/kg
Procedure, shortened: (§4)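 Male CD-1 mice, 16–26 g, in groups of 4, each mouse used once, were given 100 mg/kg ip (0.1 mL/10 g, methylcellulose vehicle). MES used 25 mA, 500 V, 50 Hz delivered by ear electrodes for 0.2 s, and absence of hindlimb tonic extension counted as protection. In scPTZ, mice without clonic convulsions over 30 min of observation counted as protected. Both tests were run 0.5 h or 2 h after dosing.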

[13] = system: Mus musculus; test: Anticonvulsant activity in intraperitoneally dosed Albino Swiss CD1 mouse after 2 hrs by subcutaneous pentylenetetrazole test; assay type: functional; procedure, shortened: as §1
[14] = system: Mus musculus; test: Anticonvulsant activity in Albino Swiss CD1 mouse at 100 mg/kg, ip after 0.5 hrs by subcutaneous pentylenetetrazole test; assay type: functional, organism-based; parameters: dose 100 mg/kg; procedure, shortened: as §4
[15] = system: Mus musculus; test: Anticonvulsant activity in Albino Swiss CD1 mouse at 100 mg/kg, ip after 0.5 hrs by maximal electroshock test; assay type: functional, organism-based; parameters: dose 100 mg/kg; procedure, shortened: as §4
[16] = system: Mus musculus; test: Anticonvulsant activity in Albino Swiss CD1 mouse at 100 mg/kg, ip after 2 hrs by subcutaneous pentylenetetrazole test; assay type: functional, organism-based; parameters: dose 100 mg/kg; procedure, shortened: as §4

Row | SMILES | ED50 [1] [mg/kg] | Activity [2] | MED50 [3] [mg/kg] | Time [4] [h] | MED50 [5] [mg/kg] | Ratio TD50/ED50 [6] | Ratio TD50/ED50 [7] | ED50 [8] [mg/kg] | Activity [9] | Time [10] [h] | TD50 [11] [mg/kg] | Activity [12] | MED50 [13] [mg/kg] | Activity [14] | Activity [15] | Activity [16]
1 | CCC(C(=O)NCc1ccccc1Cl)N1C(=O)CCC1=O (racemic) | 113 | Non-toxic | 100 | 0.5 | 100 | 3.7 | 5.47 | 76.4 | Non-toxic | 0.5 | 418 | inactive | 100 | – | – | –
2 | CCC(C(=O)NCc1ccccc1C(F)(F)F)N1C(=O)CCC1=O (racemic) | > 150 | Non-toxic | – | 0.5 | – | – | – | – | Non-toxic | 0.5 | – | inactive | 100 | inactive | inactive | –
3 | CCC(C(=O)NCc1ccc(C(F)(F)F)cc1)N1C(=O)CCC1=O (racemic) | 69.4 | Non-toxic | 100 | 0.5 | 100 | 1.62 | 1.4 | 80.4 | Non-toxic | 0.5 | 112 | inactive | – | – | – | inactive
4 | CCC(C(=O)NCc1cccc(Cl)c1)N1C(=O)CCC1=O (racemic) | 96.5 | Non-toxic | 100 | 0.5 | 100 | 1.12 | 2.28 | 78.8 | Non-toxic | 0.5 | 180 | inactive | – | – | – | inactive
5 | CC(C(=O)NCc1ccc(Cl)cc1)N1C(=O)CCC1=O (racemic) | 91.8 | Non-toxic | 100 | 0.5 | 100 | 2.48 | 5.23 | 43.6 | Non-toxic | 0.5 | 228 | inactive | – | – | – | inactive
6 | CC(C(=O)NCc1ccccc1)N1C(=O)CCC1=O (racemic) | – | Non-toxic | 100 | 0.5 | 100 | – | – | – | Non-toxic | 0.5 | – | inactive | – | – | – | inactive
7 | CCC(C(=O)NCc1ccccc1)N1C(=O)CCC1=O (racemic) | 73.3 | Non-toxic | 100 | 0.5 | 100 | 4.26 | 3.46 | 90.3 | Non-toxic | 0.5 | 312 | inactive | – | – | – | inactive
8 | CCC(C(=O)NCc1ccc(F)cc1)N1C(=O)CCC1=O (racemic) | – | Non-toxic | – | 0.5 | 100 | – | 3.22 | 83.4 | Non-toxic | 0.5 | 268 | inactive | – | – | inactive | inactive
9 | CC1CC(=O)N(C(C)C(=O)NCc2ccccc2)C1=O (racemic) | 106 | Non-toxic | 100 | 0.5 | 100 | 3.34 | 4.54 | 78.3 | Non-toxic | 0.5 | 355 | inactive | – | – | – | inactive
10 | CCC(C(=O)NCc1cccc(C(F)(F)F)c1)N1C(=O)CCC1=O (racemic) | – | Non-toxic | – | 0.5 | 100 | – | 2.12 | 77.4 | Non-toxic | 0.5 | 163 | inactive | – | – | inactive | inactive
11 | CCC(C(=O)NCc1ccc(Cl)cc1)N1C(=O)CCC1=O (racemic) | 95.3 | Non-toxic | 100 | 0.5 | 100 | 1.83 | 3.43 | 50.8 | Non-toxic | 0.5 | 174 | inactive | 100 | – | – | –
12 | CCC(C(=O)NCc1ccccc1F)N1C(=O)CCC1=O (racemic) | – | Non-toxic | – | 0.5 | 100 | – | 5.27 | 65.7 | Non-toxic | 0.5 | 346 | inactive | 100 | – | inactive | –
13 | CC(C(=O)NCc1ccc(C(F)(F)F)cc1)N1C(=O)CCC1=O (racemic) | 80 | Non-toxic | 100 | 2 | – | 1.78 | 2.62 | 54.5 | Non-toxic | 0.5 | 143 | inactive | 100 | inactive | – | –
